Tn7 DDE FP – inhibitors of Tn7 peptide binding to fibrin DD(E), primary screen, biochemical, fluorescence polarization, human fibrin, Tn7 probe | Fibrinogen beta chain (Homo sapiens), P02675 | FP displacement of FITC-Tn7 peptide from fibrin DD(E); 0% = median of compound wells per plate | inhibition, % at 8.3 µM | hit rate 0.13% among 370,000 | AID 720508, 2013;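 active = inhibition above the mean of compounds falling within the control limits plus 3 SD of them, cut at about 14% in these data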;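 note: 0% = plate median of compound wells and 100% = 10 µM Aha-Tn7 peptide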
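Assay system: Human fibrin DD(E) protein | Medium: Tris buffer with calcium and detergent, pH 7.8 | Reagent: 0.1 µM fluorescent Tn7 | Compound dosing: Single point at 8.3 µM | Times: 10 min preincubation, 3 h with tracer, room temperature | Detection: Fluorescence polarization of the labelled Tn7 tracer | Controls: Aha-Tn7 high control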
CAL PDZ FP-1 – untagged CAL PDZ binding inhibitors, primary screen, biochemical, fluorescence polarization, HTS; purified CAL PDZ, TMR-peptide fluorescence polarization, 1 h; Golgi-associated PDZ and coiled-coil motif-containing protein (Homo sapiens), Q9HD26; AID 602252, 2012; hit rate 0.92% among 300,000; inhibition, % at 24.9 µM;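 active = mean inhibition of at least 30% with at least half of replicates also reaching 30%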;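 note: 0% = DMSO neutral control and 100% = excess unlabeled competitor peptide PRC23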
CAL PDZ FP-2 – CAL PDZ peptide-binding inhibitors, primary screen, biochemical, fluorescence polarization, Cer-tagged CAL PDZ, HTS. inhibition, % at 20 µM. AID 504414, 2011. purified CAL PDZ, TMR-peptide fluorescence polarization, 1 h. hit rate 0.02% among 330,000. Golgi-associated PDZ and coiled-coil motif-containing protein (Homo sapiens), Q9HD26;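 active = highest replicate inhibition of at least 40%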;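 note: plate controls were DMSO neutral control wells for no effect and unlabeled competitor peptide control wells for full effect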
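Test system: purified CerCALP PDZ construct; Compound dosing: one concentration, 20 µM compound; Also added: TMR-labelled reporter peptide T*-PRC34 bound in PDZ groove; Read-out: inhibition from polarization loss; Controls: unlabelled peptide and DMSO controls; Signal: FP readout, S and P plane fluorescence; Incubation: 1 h at RT.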
ARNT-TACC3 inh – disruptors of ARNT/TACC3 protein interaction, primary screen, biochemical, AlphaScreen, single concentration; Transforming acidic coiled-coil-containing protein 3 (Homo sapiens), Q9Y6A5; AlphaScreen His-ARNT PAS-B/GST-TACC3 binding, luminescence; TACC3 fragment carries E629A point mutation; inhibition, % at 9.99 µM; hit rate 0.66% among 390,000; AID 623870, 2012;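 active = mean inhibition of replicates at least 50% and at least half of replicates each reaching 50%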;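 note: 0% = complete ARNT plus TACC3 wells and 100% = ARNT alone without TACC3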
GRK2 inh – compounds blocking aptamer binding on GRK2 – biochemical, human GRK2, bead flow cytometry, HTS, primary screen. Beta-adrenergic receptor kinase 1 (Homo sapiens), P25098. FAM-aptamer displacement from GRK2. inhibition of aptamer binding, % at 10 µM. hit rate 0.59% among 330,000;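 active = inhibition of aptamer binding above 40%, roughly 3 SD of noise, on plates passing a quality check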;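 note: median bead fluorescence of bound FAM aptamer so fluorescent compounds give negative values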
Target sequence (P25098 whole entry, looked up): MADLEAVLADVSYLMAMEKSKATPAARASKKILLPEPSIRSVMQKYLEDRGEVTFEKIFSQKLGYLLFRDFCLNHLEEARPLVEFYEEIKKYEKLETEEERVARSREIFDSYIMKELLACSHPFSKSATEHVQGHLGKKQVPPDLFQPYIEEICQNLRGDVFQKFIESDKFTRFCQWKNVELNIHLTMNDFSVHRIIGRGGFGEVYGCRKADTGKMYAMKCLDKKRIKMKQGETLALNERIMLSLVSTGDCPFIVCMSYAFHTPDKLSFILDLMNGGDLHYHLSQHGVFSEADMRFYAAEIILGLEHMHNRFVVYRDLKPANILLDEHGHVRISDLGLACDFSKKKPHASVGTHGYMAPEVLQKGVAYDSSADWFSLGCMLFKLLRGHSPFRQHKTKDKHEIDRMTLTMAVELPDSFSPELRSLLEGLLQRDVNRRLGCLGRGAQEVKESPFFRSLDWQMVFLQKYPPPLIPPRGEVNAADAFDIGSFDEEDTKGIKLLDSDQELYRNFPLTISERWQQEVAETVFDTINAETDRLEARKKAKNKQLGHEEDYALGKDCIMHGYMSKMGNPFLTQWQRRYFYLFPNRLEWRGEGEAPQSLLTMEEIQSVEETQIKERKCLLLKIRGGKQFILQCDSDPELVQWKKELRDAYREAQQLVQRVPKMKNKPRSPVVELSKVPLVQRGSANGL
Tn6 DDE FP – inhibitors of Tn6 peptide binding to fibrin DD(E), primary screen, biochemical, fluorescence polarization, human fibrin, Tn6 probe | inhibition, % at 8.3 µM | hit rate 0.21% among 370,000 | Fibrin DD(E) TRITC-Tn6 fluorescence polarization displacement;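 active = inhibition above a per-campaign cutoff: mean of compounds within control limits plus 3 SD, cut at about 15% in these data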;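 note: 0% = median of all compound wells on the plate and 100% = blocking peptide control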
DDE Tn6 FP ctr – DD(E)-Tn6 binding inhibition, counter-screen; shares compounds with Tn6 DDE FP; inhibition, % at 8.3 µM; Fibrin DD(E), TRITC-Tn6 fluorescence polarization displacement; 0% = median of compound wells, not DMSO; hit rate 2% among 680;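 active = inhibition above the mean of test compounds lying between the control limits plus 3 SD of those, cut at about 14% in these data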;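 note: 0% = median of compound wells and 100% = wells with Aha-Tn7 blocking peptide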
DDE Tn6 confirm – inhibitors of Tn6 peptide binding to fibrin DD(E), confirmation, biochemical, fluorescence polarization, human fibrin, Tn6 probe | shares compounds with Tn6 DDE FP | hit rate 10% among 680 | FP displacement of TRITC-Tn6 peptide from DD(E); 0% = per-plate median of test wells | inhibition, % at 8.3 µM;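 active = inhibition above the mean of compounds lying within the control limits plus 3 SD, cut at about 16% in these data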;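 note: 100% = high control wells holding a competing inhibitor peptide at 10 µM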
The depositor's hits bear a star; nt = no result given; + = active, no number. Only some compounds are listed: those with a hit (about 1.8% of all), similar ones and a draw of the others.

SMILES	Tn7 DDE FP	CAL PDZ FP-1	CAL PDZ FP-2	ARNT-TACC3 inh	GRK2 inh	Tn6 DDE FP	DDE Tn6 FP ctr	DDE Tn6 confirm
Cc1cc2cc(CNC(=O)c3ccc(S(=O)(=O)N4CCCCC4)cc3)ccc2[nH]1	-10	-2	0	-3	0	18*	5	-5
NS(=O)(=O)c1ccc(Nc2ccc3cc(S(=O)(=O)N4CCCCC4)ccc3n2)cc1	-7	-7	-3	-6	0	36*	5	-21
Cc1cc(N2C(=O)C(=O)/C(=C(/O)c3ccccc3)C2c2cccs2)no1 (stereo not drawn)	7	-3	-3	nt	1	21*	5	-1
CCOc1ccc(CCNC(=O)C2CCN(c3nnc(-n4cccc4)s3)CC2)cc1	3	nt	0	-2	2	-5	nt	nt
CC(=O)c1ccc(OCC(=O)N(CCC2=CCCCC2)c2c(N)n(Cc3ccccc3)c(=O)[nH]c2=O)cc1	5	24	-1	2	0	-2	nt	nt
CCOC(=O)C1(C)C(=O)CC2c3nc4ccccc4cc3CN2C1=O (stereo not drawn)	4	nt	nt	nt	nt	75*	4	47*
O=S1(=O)CCN(Cc2cccnc2)CC1	-2	nt	nt	nt	nt	2	nt	nt
Cc1cc(C(C)(C)C)cc(S(=O)(=O)NCCc2ccncc2)c1C	0	-1	-1	-14	0	21*	-5	-8
O=C(C[C@@H]1C=C[C@H](NC(=O)Nc2ccccc2)[C@@H](CO)O1)NCc1ccccn1	nt	nt	nt	6	nt	nt	nt	nt
O=C(COC(=O)c1ccccc1Cc1ccccc1)Nc1ccc(SC(F)F)cc1	-4	-4	-1	-3	0	16*	-1	-21
CC1(C)CC(CC(=O)O)CC(C)(C)N1	-5	5	0	-2	0	-4	nt	nt
O=c1ccc2[n+]([O-])c3ccc(O)cc3oc-2c1	2	71*	43*	6	nt	+	2	93*
O=c1[nH]c2ccccc2c(O)c1SCCO	-6	0	-3	nt	4	4	nt	nt
NC(=O)C1(N2CCCCC2)CCN(C(=O)CSc2nc3ccccc3s2)CC1	3	-1	-1	nt	0	17*	3	2
COc1ccc(C(=O)N(Cc2ccccc2)c2cccc(C)c2)cc1	1	1	-1	-6	5	17*	1	-3
CC1(C(=O)NS(=O)(=O)c2cccc(Cl)c2)CCN1C(=O)Cc1cc(F)ccc1F (stereo not drawn)	-2	nt	nt	nt	nt	16*	-2	-4
O=C(C[C@@H]1CC[C@H](NC(=O)c2ccncc2)[C@H](CO)O1)NCCc1ccncc1	nt	nt	nt	-15	nt	nt	nt	nt
COc1ccccc1CNC(=O)C[C@H]1C[C@H]2c3cc(NS(=O)(=O)c4ccc(F)cc4)ccc3O[C@H]2[C@H](CO)O1	nt	nt	nt	1	nt	nt	nt	nt
CC(=O)N1CCN=C1SCc1ccc(Br)cc1	8	nt	0	-12	0	20*	3	2
COc1ccc(NC(=O)C(c2cc3c(cc2[N+](=O)[O-])OCO3)N(C)C)cc1 (stereo not drawn)	-9	nt	-2	7	0	15*	-3	-6
CCOc1ccccc1/C=N/NC(=O)c1cccc(S(=O)(=O)N(CC)CC)c1	3	nt	-1	-8	0	-7	nt	nt
Cc1cc2cc(CNC(=O)Cc3ccc([N+](=O)[O-])cc3)ccc2n1C	2	-4	-2	1	11	17*	0	6
O=C1O[C@H](c2ccccc2)[C@H](c2ccccc2)N2[C@H]1[C@@H](C(=O)N1CCCCCCC1)[C@]1(C(=O)Nc3ccc(C#CCCO)cc31)[C@H]2c1ccc(O)cc1	nt	nt	nt	8	nt	nt	nt	nt
CCOCCCn1c(=S)[nH]c2cc(C(=O)NCC(OC)OC)ccc2c1=O	-3	-4	-2	-9	0	16*	-8	-15
CC1(C)CC(=O)C2=C(C1)N1C(=C(C#N)C2c2ccccc2Cl)N=C(N)c2ccccc21 (stereo not drawn)	-6	2	0	nt	2	17*	2	0
SMILES	Tn7 DDE FP	CAL PDZ FP-1	CAL PDZ FP-2	ARNT-TACC3 inh	GRK2 inh	Tn6 DDE FP	DDE Tn6 FP ctr	DDE Tn6 confirm
CCOC(=O)CNC(=O)Nc1cccc(Cl)c1C	-1	2	-2	-5	0	52*	1	-4
O=C(Nc1ccccc1C(F)(F)F)c1cnccn1	7	nt	0	-26	0	9	nt	nt
COc1cccc(-c2cn(CC[C@H]3CC[C@@H](NS(=O)(=O)Cc4ccccc4)[C@@H](CO)O3)nn2)c1	nt	nt	nt	3	nt	nt	nt	nt
CC(C)[C@H](NC(=O)c1ccccc1)C(=O)OCc1nnc(-c2ccccc2)o1	-4	-5	0	4	2	-6	nt	nt
Cc1ccc(C(c2cc(Cl)c3cccnc3c2O)N2CCN(C)CC2)cc1 (stereo not drawn)	nt	7	-1	nt	0	nt	nt	nt
Cc1ccccc1C(=O)N1CCC(C(=O)Nc2ccccn2)CC1	2	5	-1	-19	1	44*	1	-4
NC(N)=N/N=C/c1ccccc1OC(F)F	1	-3	0	5	0	17*	-1	-1
COc1ccc(NC(=O)Nc2cccc3c2O[C@H](CN(C)C(=O)Nc2ccc4c(c2)OCO4)[C@H](C)CN([C@H](C)CO)C3=O)cc1	nt	nt	nt	-4	nt	nt	nt	nt
CCO/C(C)=N/Oc1cccc(N(C)C)c1	8	nt	nt	nt	nt	19*	3	2
Cc1cc(CN(C)C(=O)CC2C(=O)NCCN2Cc2ccc(-c3ccccc3)cc2)on1 (stereo not drawn)	2	nt	-1	-9	0	16*	-2	-14
Cc1cc2cc(CNC(=O)c3ccc(S(=O)(=O)N4CCOCC4)cc3)ccc2n1C	3	-2	1	-1	26	53*	5	19*
CCOC(=O)c1cccc(NC(=O)CN(C)S(=O)(=O)c2ccc(Cl)s2)c1	5	nt	nt	nt	nt	-1	nt	nt
CC1(C(=O)NC(=S)N(CCC#N)Cc2cccnc2)CC1(Cl)Cl (stereo not drawn)	nt	nt	nt	nt	0	nt	nt	nt

Compound activity from PubChem.
